Assay results taken from ChEMBL document CHEMBL1127533, “Presynaptic cholinergic modulators as potent cognition enhancers and analgesic drugs. 2. 2-Phenoxy-, 2-(phenylthio)-, and 2-(phenylamino)alkanoic acid esters” (J Med Chem, 1994).
Activity calls are given as the source filed them.

Assays:
Mus musculus [1] = species on record: Mus musculus; assay: Analgesic activity in male albino Swiss-Webster mice in hotplate test; assay type: functional
In short: (§1)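 Mouse hot-plate assay after Woolfe, with the plate held at 52.5 ± 0.1 °C and a 45 s cutoff. Groups held 8–20 mice. Analgesic potency is expressed as the ED50.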

Mus musculus [2] = assay: Analgesic potency was evaluated as effective dose after subcutaneous administration.; assay type: functional; in short: as §1
[3] = Mus musculus, sc, read-out: ED50

Row | Structure (SMILES) | Analgesic activity (Mus musculus [1]) | ED50 (Mus musculus [2]; [3]) [mg/kg] | ED50 (Mus musculus [2]) [mg/kg]
1 | CC(C(=O)OC1CC2CCC(C1)N2C)[S+]([O-])c1ccccc1 (stereo not drawn) | inactive | – | –
2 | CCC(Oc1ccccc1)C(=O)OC1CC2CCC(C1)N2C (stereo not drawn) | 35 | 31 | –
3 | C[C@@H](Oc1ccc(F)cc1)C(=O)OC1CC2CCC(C1)N2C (stereo partly drawn) | 106 | 21 | –
4 | CC(C(=O)OC1CC2CCC(C1)N2C)N(C)c1ccc(Cl)cc1.O=C(O)/C=C\C(=O)O (stereo not drawn) | 86 | 29 | –
5 | CC(Oc1ccc(Cl)c(Cl)c1)C(=O)OC1CC2CCC(C1)N2C.O=C(O)/C=C\C(=O)O (stereo not drawn) | 50 | 22 | –
6 | CC(C)C(Oc1ccc(Cl)cc1)C(=O)OC1CC2CCC(C1)N2C (stereo not drawn) | inactive | – | –
7 | CC(Oc1ccc2cc(Br)ccc2c1)C(=O)OC1CC2CCC(C1)N2C (stereo not drawn) | inactive | – | –
8 | CCC(Oc1ccc(Cl)cc1)C(=O)OC1CC2CCC(C1)N2CC (stereo not drawn) | 45 | 32 | –
9 | CC(Oc1ccc(Cl)cc1)C(=O)OC1CC2CCC(C1)N2C.O=C(O)/C=C\C(=O)O (stereo in doubt; 12) | 26 | – | 21
10 | Cc1cc(OC(C)C(=O)OC2CC3CCC(C2)N3C)ccc1Cl (stereo not drawn) | inactive | – | –
11 | CCN1C2CCC1CC(OC(=O)C(C)Oc1ccc(Cl)cc1)C2.O=C(O)/C=C\C(=O)O (stereo not drawn) | 42 | 42 | –
12 | CC(Nc1ccc(Cl)cc1)C(=O)OC1CC2CCC(C1)N2C (stereo not drawn) | 33 | 31 | –
13 | CC(C)C(Sc1ccc(Cl)cc1)C(=O)OC1CC2CCC(C1)N2C.O=C(O)/C=C\C(=O)O (stereo not drawn) | 41 | 41 | –
14 | CCC(Oc1ccc(Cl)cc1)C(=O)OCC#CCN(CC)CC (stereo not drawn) | inactive | – | –
15 | CCC(Oc1ccc(F)cc1)C(=O)OC1CC2CCC(C1)N2C (stereo not drawn) | 94 | 37 | –
16 | CC(Oc1ccc(C(C)(C)C)cc1)C(=O)OC1CC2CCC(C1)N2C (stereo not drawn) | inactive | – | –
17 | CN1C2CCC1CC(OC(=O)C(Oc1ccc(Cl)cc1)c1ccccc1)C2 (stereo not drawn) | inactive | – | –
18 | CCC(Sc1ccccc1)C(=O)OC1CC2CCC(C1)N2C (stereo in doubt; (-)-42) | 53 | – | 13
19 | CC[C@H](Sc1ccc(Cl)cc1)C(=O)OC1CC2CCC(C1)N2C (stereo partly drawn) | 38 | 14 | –
20 | CC(Oc1ccc(Br)cc1)C(=O)OC1CC2CCC(C1)N2C (stereo not drawn) | 86 | 31 | –
21 | CC[C@@H](Oc1ccc(Cl)cc1)C(=O)OC1CC2CCC(C1)N2C (stereo partly drawn) | 89 | 14 | –
22 | CC(Oc1ccc(Cl)cc1)C(=O)OC1CC2CCC(C1)N2Cc1ccccc1 (stereo not drawn) | inactive | – | –
23 | CC(C(=O)OC1CC2CCC(C1)N2C)C(=O)c1ccc(Cl)cc1 (stereo not drawn) | 30 | 34 | –
24 | C[C@H](Oc1ccc(Cl)cc1)C(=O)OC1CC2CCC(C1)N2C (stereo partly drawn) | 37 | 17 | –

Row | Structure (SMILES) | Analgesic activity (Mus musculus [1]) | ED50 (Mus musculus [2]; [3]) [mg/kg] | ED50 (Mus musculus [2]) [mg/kg]
25 | CCC(COC1CC2CCC(C1)N2C)Oc1ccc(Cl)cc1 (stereo not drawn) | inactive | – | –
26 | CC(Sc1ccc(Br)cc1)C(=O)OC1CC2CCC(C1)N2C (stereo not drawn) | 33 | 35 | –
27 | CC(Sc1ccc(Cl)cc1)C(=O)OC1CC2CCC(C1)N2C.O=C(O)/C=C\C(=O)O (racemic) | 72 | 19 | –
28 | CC(COC1CC2CCC(C1)N2C)Sc1ccc(Cl)cc1 (stereo not drawn) | inactive | – | –
29 | CCC(COC1CC2CCC(C1)N2C)Sc1ccc(Cl)cc1 (stereo not drawn) | 53 | 39 | –
30 | CCC(Sc1ccccc1)C(=O)OC1CC2CCC(C1)N2C (single isomer, unassigned; (+)) | 86 | 16 | –
31 | CC(Oc1ccc(Cl)c2ccccc12)C(=O)OC1CC2CCC(C1)N2C (stereo not drawn) | inactive | – | –
32 | CC(Oc1cccc(Cl)c1)C(=O)OC1CC2CCC(C1)N2C (stereo not drawn) | 62 | 26 | –
33 | CC(Oc1ccc(C(F)(F)F)cc1)C(=O)OC1CC2CCC(C1)N2C (stereo not drawn) | 44 | 26 | –
34 | CCN(CC)CCOC(=O)C(C)Oc1ccc(Cl)cc1 (stereo not drawn) | inactive | – | –
35 | CC(COC1CC2CCC(C1)N2C)Oc1ccc(Cl)cc1 (stereo not drawn) | 64 | 44 | –
36 | CC(Oc1ccc(Cl)cc1)C(=O)OC1CC2CCC(C1)N2 (stereo not drawn) | inactive | – | –
37 | CC(Oc1ccc(-c2ccccc2)cc1)C(=O)OC1CC2CCC(C1)N2C (stereo not drawn) | inactive | – | –
38 | CC(Oc1ccc(Cl)cc1)C(=O)OC1CCN(C)CC1 (stereo not drawn) | inactive | – | –
39 | CCC(C(=O)OC1CC2CCC(C1)N2C)N(C)c1ccc(Cl)cc1.O=C(O)/C=C\C(=O)O (stereo not drawn) | 85 | 38 | –
40 | CN1C2CCC1CC(OC(=O)C(C)(C)Oc1ccc(Cl)cc1)C2 (stereo not drawn) | 52 | 23 | –
41 | CSc1ccc(OC(C)C(=O)OC2CC3CCC(C2)N3C)cc1.O=C(O)/C=C\C(=O)O (stereo not drawn) | 21 | 43 | –
42 | CC(Sc1ccccc1)C(=O)OC1CC2CCC(C1)N2C.O=C(O)/C=C\C(=O)O (stereo not drawn) | 62 | 30 | –
43 | CC(Oc1ccccc1)C(=O)OC1CC2CCC(C1)N2C (stereo not drawn) | inactive | – | –
44 | CCC(Oc1ccc2ccccc2c1)C(=O)OC1CC2CCC(C1)N2C (stereo not drawn) | inactive | – | –
45 | CC(Nc1ccccc1)C(=O)OC1CC2CCC(C1)N2C.Cl (stereo not drawn) | 74 | 32 | –
46 | CC(Oc1ccc(Cl)cc1)C(=O)NC1CC2CCC(C1)N2C.Cl (stereo not drawn) | 33 | 36 | –
47 | CCN(CC)CC#CCOC(=O)C(C)Oc1ccc(Cl)cc1 (stereo not drawn) | inactive | – | –
48 | CC(Sc1ccc(F)cc1)C(=O)OC1CC2CCC(C1)N2C (stereo not drawn) | 41 | 15 | –

Row | Structure (SMILES) | Analgesic activity (Mus musculus [1]) | ED50 (Mus musculus [2]; [3]) [mg/kg] | ED50 (Mus musculus [2]) [mg/kg]
49 | CC[C@H](Oc1ccc(Cl)cc1)C(=O)OC1CC2CCC(C1)N2C (stereo partly drawn) | 56 | 18 | –
50 | CC(Oc1ccc([S+](C)[O-])cc1)C(=O)OC1CC2CCC(C1)N2C (stereo not drawn) | inactive | – | –
51 | C[C@@H](Sc1ccc(Cl)cc1)C(=O)OC1CC2CCC(C1)N2C (stereo partly drawn) | 61 | 14 | –
52 | Cc1ccc(SC(C)C(=O)OC2CC3CCC(C2)N3C)cc1.O=C(O)/C=C\C(=O)O (stereo not drawn) | 33 | 7 | –
53 | CC(Oc1ccc(F)cc1)C(=O)OC1CC2CCC(C1)N2C.O=C(O)/C=C\C(=O)O (racemic) | 91 | 33 | –
54 | CN1C2CCC1CC(OC(=O)C(Cc1ccccc1)Oc1ccc(Cl)cc1)C2 (stereo not drawn) | inactive | – | –
55 | CC(Oc1ccccc1Cl)C(=O)OC1CC2CCC(C1)N2C (stereo not drawn) | inactive | – | –
56 | C[C@H](Sc1ccc(Cl)cc1)C(=O)OC1CC2CCC(C1)N2C (stereo partly drawn) | 34 | 16 | –
57 | CC(Oc1cccc2ccccc12)C(=O)OC1CC2CCC(C1)N2C (stereo not drawn) | inactive | – | –
58 | CN1C2CCC1CC(OC(=O)COc1ccccc1)C2 (stereo not drawn) | inactive | – | –
59 | CC[C@@H](Sc1ccc(Cl)cc1)C(=O)OC1CC2CCC(C1)N2C (stereo partly drawn) | 64 | 11 | –
60 | CCC(Oc1ccc(Cl)c2ccccc12)C(=O)OC1CC2CCC(C1)N2C (stereo not drawn) | inactive | – | –
61 | C[C@@H](Oc1ccc(Cl)cc1)C(=O)OC1CC2CCC(C1)N2C (stereo partly drawn) | 68 | 16 | –
62 | CCC(Oc1cccc2ccccc12)C(=O)OC1CC2CCC(C1)N2C (stereo not drawn) | inactive | – | –
63 | CCC(Oc1ccc2cc(Br)ccc2c1)C(=O)OC1CC2CCC(C1)N2C.O=C(O)/C=C\C(=O)O (stereo not drawn) | 32 | 42 | –
64 | CCC(Sc1ccc(Cl)cc1)C(=O)OC1CC2CCC(C1)N2C (racemic) | 79 | 20 | –
65 | CC(Oc1ccc(C#N)cc1)C(=O)OC1CC2CCC(C1)N2C.O=C(O)/C=C\C(=O)O (stereo not drawn) | 53 | 31 | –
66 | CC(Oc1ccc2ccccc2c1)C(=O)OC1CC2CCC(C1)N2C.O=C(O)/C=C\C(=O)O (stereo not drawn) | 86 | 34 | –
67 | CCC(Oc1ccc(Cl)cc1)C(=O)OCCCN(C)C (stereo not drawn) | inactive | – | –
68 | CC(=O)OCC(Oc1ccc(Cl)cc1)C(=O)OC1CC2CCC(C1)N2C (stereo not drawn) | 25 | 23 | –
69 | CCC(Oc1ccc(Cl)cc1)C(=O)OC1CCN(C)CC1 (stereo not drawn) | inactive | – | –
70 | C[C@H](Oc1ccc(F)cc1)C(=O)OC1CC2CCC(C1)N2C (stereo partly drawn) | 65 | 23 | –
